An excerpt weighted towards active compounds, which were near 1.8% of everything screened.
Casp6 inh – caspase-6 (human) enzyme inhibition; 350,000 tested, 0.53% active; purified caspase-6, Z-VEID-R110 cleavage fluorescence; AID 686996; P55212; inhibition, % at 12.5 µM;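 active = mean inhibition across replicates at least about 35%, with every replicate also reaching that limit, limit read from the data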;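 note: 0% = median of neutral control wells and 100% = no fluorescence left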
LEDGF integ inh – blocks HIV-1 LEDGF/p75-dependent DNA integration; TR-FRET IN-LEDGF/p75 DNA integration, Eu/Cy5; inhibition, % at 3.7 µM; 370,000 tested, 0.64% active; AID 743269;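 active = inhibition above the screen-wide mean plus 3 SD, cut at about 13% in these data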;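 note: signal is the Cy5 over europium emission ratio at 671 and 618 nm; 0% = plate median of compound wells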
UHRF1 binding – UHRF1 methyl-DNA binding inhibition; Q96T88; UHRF1 binding to methylated oligo, TR-FRET; inhibition, % at 4.4 µM; 370,000 tested, 0.75% active; AID 687016; in the data active = inhibition above about 21%;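 note: UHRF1 SRA domain binding a hemimethylated CpG hairpin DNA probe; 0% = median of test compound wells and 100% = reference inhibitor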
MBD2 inh – inhibitors of human MBD2 binding to methylated oligonucleotide; Q9UBB5; TR-FRET; inhibition, % at 4.4 µM; 370,000 tested, 0.31% active; AID 686964; in the data active = inhibition above about 13%
NSD2 inh – NSD2 (human) methyltransferase inhibition | O96028 | NSD2 peptide methylation, AlphaScreen, 120 min | inhibition, % at 12.5 µM | 310,000 tested, 0.54% active | AID 743445; in the data active = inhibition above about 50%
Target sequence (O96028 whole entry, looked up): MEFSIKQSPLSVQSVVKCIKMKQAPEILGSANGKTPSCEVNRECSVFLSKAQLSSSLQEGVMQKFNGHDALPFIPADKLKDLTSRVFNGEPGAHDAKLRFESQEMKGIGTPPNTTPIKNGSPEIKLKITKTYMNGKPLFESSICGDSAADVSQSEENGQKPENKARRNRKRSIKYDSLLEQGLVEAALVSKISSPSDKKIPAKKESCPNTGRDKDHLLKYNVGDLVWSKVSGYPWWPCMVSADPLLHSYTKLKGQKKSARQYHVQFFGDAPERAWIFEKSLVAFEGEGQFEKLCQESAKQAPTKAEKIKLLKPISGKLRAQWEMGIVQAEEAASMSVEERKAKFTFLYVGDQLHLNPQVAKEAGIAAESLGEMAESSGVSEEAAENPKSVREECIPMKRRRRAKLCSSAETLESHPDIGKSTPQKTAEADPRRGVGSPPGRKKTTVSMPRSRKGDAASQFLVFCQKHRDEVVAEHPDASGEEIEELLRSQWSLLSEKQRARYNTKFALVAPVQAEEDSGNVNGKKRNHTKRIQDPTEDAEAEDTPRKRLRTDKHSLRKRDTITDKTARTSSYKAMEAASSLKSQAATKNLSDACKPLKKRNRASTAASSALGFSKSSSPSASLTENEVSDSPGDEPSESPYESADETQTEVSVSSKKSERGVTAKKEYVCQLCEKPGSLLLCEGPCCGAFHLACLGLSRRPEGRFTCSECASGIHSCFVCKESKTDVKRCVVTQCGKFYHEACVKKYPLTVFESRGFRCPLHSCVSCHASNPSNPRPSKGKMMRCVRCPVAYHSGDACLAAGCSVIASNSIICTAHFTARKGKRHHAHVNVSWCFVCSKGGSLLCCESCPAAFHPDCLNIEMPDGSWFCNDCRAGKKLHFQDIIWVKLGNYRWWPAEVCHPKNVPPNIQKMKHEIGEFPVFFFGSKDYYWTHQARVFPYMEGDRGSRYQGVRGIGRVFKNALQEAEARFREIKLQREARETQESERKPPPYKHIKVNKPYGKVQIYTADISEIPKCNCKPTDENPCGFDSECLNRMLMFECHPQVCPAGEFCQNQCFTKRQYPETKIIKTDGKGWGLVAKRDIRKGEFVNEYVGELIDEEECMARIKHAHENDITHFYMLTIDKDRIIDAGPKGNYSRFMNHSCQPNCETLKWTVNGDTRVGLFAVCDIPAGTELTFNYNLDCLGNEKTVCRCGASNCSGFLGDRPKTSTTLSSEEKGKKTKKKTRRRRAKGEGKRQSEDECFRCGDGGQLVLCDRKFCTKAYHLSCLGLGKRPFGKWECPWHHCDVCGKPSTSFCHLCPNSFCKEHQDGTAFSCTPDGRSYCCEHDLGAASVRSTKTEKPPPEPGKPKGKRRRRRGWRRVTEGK
TDP2 absorb – blocks human TDP2 phosphodiesterase activity; O95551; recombinant TDP2, T5PNP hydrolysis, p-nitrophenol absorbance 415 nm; inhibition, % at 12.8 µM; 370,000 tested, 0.34% active;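 active = inhibition above the mean of all tested compounds plus 3 SD, set per campaign, cut at about 25% in these data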;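 note: 0% = DMSO with enzyme and 100% = buffer with substrate but no TDP2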
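Read-out basis: percent inhibition. System: recombinant human TDP2. Buffer or medium: Mg2+-containing Tris-HCl buffer, pH 7.5. Repeats: single replicate. Timing: reaction 2 h, 37 °C. Benchmarks: high control without enzyme, low control DMSO plus TDP2. Probe or stimulus: 5 mM T5PNP. Doses: 12.8 µM only. Measured by: epi absorbance of p-nitrophenol freed from T5PNP by hydrolysis.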
IN multimer up – counter-screen for LEDGF/p75 integration inhibitors: HIV-1 integrase multimerization activators; shares compounds with LEDGF integ inh; TR-FRET HIV-1 integrase multimerization, biochemical; activation, % at 7.7 µM; 2,000 tested, 17% active; in the data active = activation above about 8.9%
TR-FRET interf – TR-FRET optical interference, LEDGF/p75 integration counter-screen. 2,000 tested, under 10 active. AID 1053135. shares compounds with LEDGF integ inh. inhibition, % at 7.7 µM. TR-FRET optical interference counterscreen, HIV-1 IN multimerization;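 active = inhibition above the mean over all tested compounds plus 3 SD, which no compound reached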;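 note: 0% = integrase with antibodies and DMSO and 100% = antibodies without integrase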
LEDGF integ conf – LEDGF/p75-dependent HIV-1 integration inhibition, confirmation. shares compounds with LEDGF integ inh. TR-FRET LEDGF/p75-dependent HIV-1 integration, biochemical. inhibition, % at 3.7 µM. 2,000 tested, 36% active. AID 1053136; in the data active = inhibition above about 14%
The depositor's hits bear a star; · = no result shown.

SMILES	Casp6 inh	LEDGF integ inh	UHRF1 binding	MBD2 inh	NSD2 inh	TDP2 absorb	IN multimer up	TR-FRET interf	LEDGF integ conf
CNC[C@@H]1OCCCC[C@@H](C)Oc2ccc(NS(C)(=O)=O)cc2C(=O)N([C@@H](C)CO)C[C@@H]1C	-1.3	·	·	·	·	·	·	·	·
CN(C)c1ccc(NC2=C([N+](=O)[O-])CS(=O)(=O)C2)cc1	·	24.3*	-3.1	-8.5	·	4.3	6.8	-34.1	1.3
CC(=O)Nc1ccc(NC(=O)C(C)OC(=O)C2(c3ccc(F)cc3)CCCC2)cc1 (stereo not drawn)	-0.9	0.5	-0.2	-3.0	-0.5	-6.9	·	·	·
CC(C)N1C(=O)S/C(=C\c2ccc(-c3ccc(Cl)c(C(=O)O)c3)o2)C1=O	18.3	37.0*	37.2*	-0.4	1.0	-14.4	1.1	-4.3	4.9
COc1ccc(NC2=C(NC(C)=O)C(=O)c3ccccc3C2=O)cc1	12.5	-6.2	-18.6	-23.0	12.8	11.5	·	·	·
CO[C@H]1CN(C)C(=O)c2cc(NS(=O)(=O)c3ccccc3F)ccc2OC[C@H](C)NC[C@H]1C	0.6	·	·	·	·	·	·	·	·
CN1c2ccc(C3=CCCCC3)cc2[C@H]2[C@H](CCN2C(=O)C2CCCCC2)[C@H]1CO	0.2	·	·	·	·	·	·	·	·
COc1ccccc1C#Cc1cnc2c(c1)C(=O)N([C@H](C)CO)C[C@@H](C)[C@H](CN(C)C(=O)c1ccc3c(c1)OCO3)O2	-1.1	·	·	·	·	·	·	·	·
COc1ccc(-c2c(C)n([O-])c(C)c(-c3ccccc3)[n+]2=O)cc1OC	·	1.2	-3.4	-3.8	1.5	6.3	·	·	·
CCCCCn1cnc2c(=S)nc(N)[nH]c21	-0.8	-1.7	-1.9	1.1	22.6	4.9	·	·	·
CN(Cc1cnn(C)c1)C(=O)c1cc(COc2c(F)cccc2F)on1	1.4	1.8	-2.2	-4.3	0.7	6.1	·	·	·
COc1ccc2c3c(n(C)c2c1)[C@H](CO)N(C(=O)NC(C)C)CC31CCN(CC2CCCC2)CC1	-2.2	·	·	·	·	·	·	·	·
COc1ccc(S(=O)(=O)N(C)CC(=O)NCCN2CCOCC2)cc1C	-0.8	-1.0	1.7	-0.9	-3.0	7.7	·	·	·
Cc1ccc(C)c(SCC(=O)NCc2ccco2)c1	·	-4.5	-0.7	-2.3	3.1	-2.9	·	·	·
Cc1cccc(C)c1NC(=O)NCCSc1snnc1C	-2.5	15.0*	2.0	1.8	-3.1	2.8	0.1	-0.5	2.0
CN1C(C(=O)NCc2cccc(C(F)(F)F)c2)CC2Cn3c(nc4ccccc43)C21 (stereo not drawn)	-3.1	15.1*	-2.1	2.0	·	-6.5	0.2	-0.6	-12.7
O=C(NCC(O)c1ccc([N+](=O)[O-])cc1)Nc1ccccc1 (stereo not drawn)	0.0	2.2	-1.8	-0.6	-0.5	-4.3	·	·	·
O=C(COC(=O)c1ccccc1O)NC(=O)c1ccc(OC(F)F)cc1	0.0	-1.3	1.9	2.2	-0.1	2.7	·	·	·
O=C(O)CCCC(=O)Nc1ccc(N2CCCC2)cc1	·	13.8*	21.0*	-1.8	-3.2	1.7	12.3*	-61.9	13.2
O=S(=O)(c1ccccc1)N1CC[C@@H]2[C@H](CO)Nc3ccc(C#CC4CCCCC4)cc3[C@@H]21	0.7	·	·	·	·	·	·	·	·
O=C(O)C[C@H]1C[C@H]2c3cc(NC(=O)NC4CCCCC4)ccc3O[C@H]2[C@@H](CO)O1	-1.4	·	·	·	·	·	·	·	·
CC(=O)NS(=O)(=O)c1ccc(NC(=O)/C=C/c2ccco2)cc1	28.3	29.6*	28.5*	2.9	36.3	3.2	2.7	-13.5	25.9*
COC(=O)c1c(NC(=O)CN2CCC3(O)CCCCC3C2c2cc(OC)ccc2OC)sc(C)c1C (stereo not drawn)	·	14.9*	-2.8	-3.3	-0.3	-2.7	0.5	-2.6	-8.8
COc1ccc(NC(=O)Nc2ccccc2F)c(C)c1	-0.3	-1.6	0.1	5.2	-2.4	-0.1	·	·	·
CO/N=C(\C(=O)N[C@@H]1C(=O)N2C(C(=O)O)=C(COC(N)=O)CS[C@H]12)c1ccco1	24.1	14.4*	25.4*	1.7	·	-12.2	1.2	-5.8	15.7*
SMILES	Casp6 inh	LEDGF integ inh	UHRF1 binding	MBD2 inh	NSD2 inh	TDP2 absorb	IN multimer up	TR-FRET interf	LEDGF integ conf
C[C@H]1CCCCO[C@H](CN(C)C(=O)CCCN(C)C)[C@@H](C)CN([C@@H](C)CO)C(=O)c2cc(NC(=O)CCC(F)(F)F)ccc2O1	3.6	·	·	·	·	·	·	·	·
Cc1cc2nc3n(c2cc1C)CC1CC(C(=O)NCc2ccco2)N(C)C31 (stereo not drawn)	-2.4	26.8*	45.0*	8.2	·	13.7	0.0	0.3	-8.1
COc1ccc(CNC(=O)C2CCCN(c3nccc(C)n3)C2)cc1 (stereo not drawn)	·	22.9*	3.0	-4.8	25.3	14.7	0.2	-1.2	0.5
CC(=O)Nc1cc(C(F)(F)F)ccc1Oc1cccc(Br)c1	·	15.7*	3.7	-1.1	-5.9	12.4	-2.0	10.2	-0.8
CCCCNC(=O)Nc1cc(C)on1	·	-1.3	-0.4	0.7	-0.7	2.3	·	·	·
Cc1cc2c(NC(=O)Nc3ccc(C(F)(F)F)cc3)cccc2nn1	53.8*	29.9*	4.1	-8.4	-4.1	23.1	7.8	-27.9	6.0
O=C(CCN1CCCCC1)NNC(=O)C12CC3CC(CC(C3)C1)C2	-2.3	88.8*	-2.1	-3.0	·	3.7	0.5	-2.5	6.0
CCC(=O)Nc1ccc2c(c1)OC[C@@H](C)N(C(=O)CN(C)C)C[C@H](C)[C@@H](OC)CN(C)C2=O	0.0	·	·	·	·	·	·	·	·
Cc1cc(=O)n(Cc2ccccc2)c2ccccc12	-2.1	-0.7	-1.3	0.9	-0.6	7.0	·	·	·
O=C(C[C@@H]1C[C@@H]2c3cc(NC(=O)C4CCOCC4)ccc3O[C@@H]2[C@@H](CO)O1)NCc1cc(F)ccc1F	-2.2	·	·	·	·	·	·	·	·
Cc1cccc(C(=O)NCc2nnc(SCC(=O)Nc3nncs3)n2C)c1	-0.4	-2.8	2.0	-5.8	5.9	-10.6	·	·	·
CC1(C)S[C@@H]2[C@H](NC(=O)[C@H](N)c3ccc(O)cc3)C(=O)N2[C@H]1C(=O)O	0.9	15.2*	7.8	2.0	·	-2.8	6.0	-30.3	42.7*
CCOc1ccc(C(=O)C[n+]2ccccc2C)cc1	·	13.8*	1.8	-2.8	-2.9	3.7	-0.3	1.4	-3.0
